Laboratory results taken from ChEMBL document CHEMBL1143356, “Synthesis and characterization of a peripherally restricted CB1 cannabinoid antagonist, URB447, that reduces feeding and body-weight gain in mice” (Bioorg Med Chem Lett, 2009).
One block for each molecule: values may come before it. Active and inactive are the calls of the source. The rule behind the calls is not given here.

Assays:
Cannabinoid receptor 2 = Cannabinoid receptor 2 (Homo sapiens, UniProt P34972); test: Displacement of [3H]WIN-55212-2 from human CB2 receptor expressed in CHO-K1 cells by liquid scintillation counting; type: cell-based
[1] = biological target: Cannabinoid receptor 1 (Rattus norvegicus) (UniProt P20272); test: Antagonist activity at CB1 receptor in rat cerebellar membrane by [35S]GTPgammaS binding assay; type: functional, cell membranes; conditions: Cerebellum
Procedure, shortened: (§1)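 Rat cerebellar membranes (20 μg) from freshly dissected cerebella. Incubate 90 min at 30 °C with 0.05 nM [35S]GTPγS and graded compound concentrations, in 20 mM Tris pH 7.4 with 5 mM MgCl2, 0.1 M NaCl, 30 μM GDP, adenosine deaminase, 0.02% BSA and PMSF. Run ± 10 μM WIN-55212-2. Stop by centrifugation at 4 °C, wash the pellet, and count by liquid scintillation.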

Mus musculus [2] = test: Anorexic activity in Swiss mouse assessed as reduction of food intake at 20 mg/kg, ip administered 30 mins before dark onset after 24 hrs; type: functional, organism-based; design: dose 20 mg/kg
Procedure, shortened: (§2)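 Male Swiss mice (20-25 g) housed singly in automated feeding cages after 4 days of habituation. Dose i.p. in saline/10% PEG-400/10% Tween-80 before dark onset. Weight of food removed is logged continuously and expressed as food per kg body weight.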

[3] = Lipophilicity, log P of the compound; type: physicochemical; conditions: octanol/water
Mus musculus [4] = test: Inhibition of WIN-55212-2-induced catalepsy in Swiss mouse at 20 mg/kg ip administered 30 mins before WIN-55212-2 challenge measured after 30 mins by ring catalepsy test; type: functional, organism-based; design: dose 20 mg/kg
Procedure, shortened: (§3)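 Mice dosed i.p. Ring test scored by a blinded observer as total time cataleptic during a 3-min observation.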

Mus musculus [5] = test: Inhibition of WIN-55212-2-induced hypothermia in Swiss mouse assessed as change in body temperature at 20 mg/kg ip administered 30 mins before WIN-55212-2 challenge; type: functional, organism-based; design: dose 20 mg/kg
Procedure, shortened: (§4)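 Mice dosed i.p. Rectal temperature taken with a digital probe and reported as change from baseline.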

Mus musculus [6] = test: Antianalgesic activity in Swiss mouse assessed as inhibition of (R)-methanandamide-induced analgesic effect at 20 mg/kg, ip administered 30 mins before (R)-methanandamide challenge measured for 45 mins by formalin planter test; type: functional, organism-based; design: dose 20 mg/kg
Procedure, shortened: (§5)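 Formalin test in mice. Inject 10 μL of 5% formaldehyde (vehicle: saline/5% PEG-400/5% Tween-80) into the plantar paw, with (R)-methanandamide dissolved in the formalin. Give the antagonist i.p. 30 min before formalin. A blinded observer scores paw licking and biting for 45 min (phase I 0-15 min, phase II 15-45 min).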

Mus musculus [7] = test: Anorexic activity in Swiss mouse assessed as reduction of food intake at 5 mg/kg, ip administered 30 mins before dark onset after 24 hrs; type: functional, organism-based; design: dose 5 mg/kg; procedure, shortened: as §2
[8] = Drug level in Swiss mouse white adipose tissue at 20 mg/kg, ip after 15 mins; type: ADME, organism-based; design: dose 20 mg/kg, route intraperitoneal; conditions: in vivo, 0.25 h
Procedure, shortened: (§6)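 Mice dosed i.p. Blood and snap-frozen tissue are extracted in CH3OH:CHCl3:H2O and analysed by LC/MS on a cyano column with a water/methanol gradient containing acetic acid and ammonium acetate, at 0.4 mL/min.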

[9] = biological target: Cannabinoid receptor 2 (Mus musculus) (UniProt P47936); test: Agonist activity at mouse CB2 receptor expressed in HEK293 cells assessed as cAMP accumulation at 1 uM by radioimmunoassay; type: functional, cell-based
Procedure, shortened: (§7)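 Stably transfected HEK cells carrying mouse CB2. Rinse in HEPES buffer (15 min), preincubate with IBMX 10 mM (15 min), then incubate with IBMX ± isoproterenol 10 μM (15 min), all at 37 °C in a shaking bath. Cannabinoid is present in both the preincubation and the incubation.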

Mus musculus [10] = test: Effect on motor activity in Swiss mouse assessed as number of light beam interruptions projecting across each cage at 20 mg/kg, ip; type: functional, organism-based; design: dose 20 mg/kg
Procedure, shortened: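 Male Swiss mice in the automated cages, dosed i.p. in saline/PEG-400/Tween-80 vehicle. Activity is counted as light-beam interruptions, recorded at the same time as feeding.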

Cannabinoid receptor 1 [11] = biological target: T1, Cannabinoid receptor 1 (Rattus norvegicus, UniProt P20272); test: Antagonist activity at CB1 receptor in rat cerebellar membrane assessed as inhibition of WIN-55212-2-induced [35S]GTPgammaS binding by liquid scintillation counting; type: functional, cell membranes, Cerebellum; procedure, shortened: as §1
Cannabinoid receptor 1 [12] = biological target: T1, Cannabinoid receptor 1; test: Displacement of [3H]WIN-55212-2 from CB1 receptor in rat cerebellar membrane by liquid scintillation counting; type: cell membranes, Cerebellum
[13] = biological target: Cannabinoid receptor 2 (Mus musculus) (UniProt P47936); test: Agonist activity at mouse CB2 receptor expressed in HEK293 cells assessed as inhibition of isoproterenol-induced cAMP accumulation at 1 uM by radioimmunoassay; type: functional, cell-based; procedure, shortened: as §7
[14] = Plasma concentration in Swiss mouse at 20 mg/kg, ip after 30 mins; type: ADME, organism-based; design: dose 20 mg/kg, route intraperitoneal; conditions: read-out: Cmax; procedure, shortened: as §6
Mus musculus [15] = test: Antiobesity activity in ob/ob mouse assessed as reduction of body weight gain at 20 mg/kg, ip once daily for 2 weeks; type: functional, organism-based; design: dose 20 mg/kg
Mus musculus [16] = test: Inhibition of WIN-55212-2-induced hypothermia in Swiss mouse assessed as change in body temperature at 2 mg/kg ip administered 30 mins before WIN-55212-2 challenge; type: functional, organism-based; design: dose 2 mg/kg; procedure, shortened: as §4
Mus musculus [17] = test: Antianalgesic activity in Swiss mouse assessed as inhibition of (R)-methanandamide-induced analgesic effect at 2 mg/kg, ip administered 30 mins before (R)-methanandamide challenge measured for 45 mins by formalin planter test; type: functional, organism-based; design: dose 2 mg/kg; procedure, shortened: as §5
Mus musculus [18] = test: Inhibition of WIN-55212-2-induced catalepsy in Swiss mouse at 5 mg/kg ip administered 30 mins before WIN-55212-2 challenge measured after 30 mins by ring catalepsy test; type: functional, organism-based; design: dose 5 mg/kg; procedure, shortened: as §3
Mus musculus [19] = test: Antiobesity activity in ob/ob mouse assessed as reduction of food intake at 20 mg/kg, ip once daily for 2 weeks; type: functional, organism-based; design: dose 20 mg/kg

Sequence of Cannabinoid receptor 2 (P34972 whole entry): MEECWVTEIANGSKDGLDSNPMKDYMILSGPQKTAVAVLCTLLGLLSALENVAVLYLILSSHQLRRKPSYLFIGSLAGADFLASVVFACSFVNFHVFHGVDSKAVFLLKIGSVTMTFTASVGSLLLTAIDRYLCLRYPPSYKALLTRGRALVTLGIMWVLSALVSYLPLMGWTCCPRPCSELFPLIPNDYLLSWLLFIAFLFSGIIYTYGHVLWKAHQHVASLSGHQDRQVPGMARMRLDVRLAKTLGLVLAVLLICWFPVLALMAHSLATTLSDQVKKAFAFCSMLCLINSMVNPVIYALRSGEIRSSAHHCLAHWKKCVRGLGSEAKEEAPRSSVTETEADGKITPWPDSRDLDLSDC
T1 sequence (P20272 whole entry): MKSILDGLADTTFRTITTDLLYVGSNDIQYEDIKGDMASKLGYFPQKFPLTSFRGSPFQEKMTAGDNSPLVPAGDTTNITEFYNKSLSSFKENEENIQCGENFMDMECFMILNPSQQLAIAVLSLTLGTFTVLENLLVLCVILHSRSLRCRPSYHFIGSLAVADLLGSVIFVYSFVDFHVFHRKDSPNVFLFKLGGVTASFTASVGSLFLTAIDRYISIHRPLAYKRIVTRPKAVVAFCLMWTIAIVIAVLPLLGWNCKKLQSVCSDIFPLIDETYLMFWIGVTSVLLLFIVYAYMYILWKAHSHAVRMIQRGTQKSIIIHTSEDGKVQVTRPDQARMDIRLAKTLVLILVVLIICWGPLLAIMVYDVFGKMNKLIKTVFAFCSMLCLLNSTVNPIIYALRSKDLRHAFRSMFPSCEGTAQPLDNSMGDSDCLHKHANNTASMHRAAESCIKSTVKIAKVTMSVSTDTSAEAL
Sequence of Cannabinoid receptor 2 (Mus musculus) (P47936 whole entry): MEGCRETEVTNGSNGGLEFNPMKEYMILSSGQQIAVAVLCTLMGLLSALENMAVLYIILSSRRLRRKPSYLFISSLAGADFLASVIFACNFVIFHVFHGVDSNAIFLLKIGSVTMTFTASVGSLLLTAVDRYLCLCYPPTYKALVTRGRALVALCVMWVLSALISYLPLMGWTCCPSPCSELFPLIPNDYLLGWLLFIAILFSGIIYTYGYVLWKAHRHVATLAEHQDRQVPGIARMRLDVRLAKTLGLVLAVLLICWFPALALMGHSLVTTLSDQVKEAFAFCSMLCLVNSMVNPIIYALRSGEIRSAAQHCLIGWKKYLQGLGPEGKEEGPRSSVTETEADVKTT
Sequence of Cannabinoid receptor 1 (Rattus norvegicus) (P20272 whole entry): as the sequence (P20272 whole entry) above

IC50 (Cannabinoid receptor 2): 41 nM
Activity [1]: inactive
logP [3]: 6.39
Cmax [8]: 42 nmol/g
Activity [9]: 5.9 pmol
EC50 (Cannabinoid receptor 1 [11]): 4900 nM
IC50 (Cannabinoid receptor 1 [12]): 313 nM
Activity [13]: 14.3 pmol
concentration at 0.5 h [14]: 596 nM
Structure (SMILES): Cc1c(C(=O)c2ccccc2)c(N)c(-c2ccccc2)n1Cc1ccc(Cl)cc1
Activity (Mus musculus [2]): inactive
Activity (Mus musculus [4]): inactive
Activity (Mus musculus [5]): inactive
Activity (Mus musculus [6]): Active
Activity (Mus musculus [7]): inactive
Activity (Mus musculus [10]): inactive
Activity (Mus musculus [15]): Active

IC50 (Cannabinoid receptor 2): > 1000 nM
IC50 (Cannabinoid receptor 1 [12]): > 1000 nM
Structure (SMILES): Cc1[nH]c(-c2ccccc2)c(N)c1C(=O)c1ccccc1

Structure (SMILES): Cc1c(C(=O)NN2CCCCC2)cc(-c2ccccc2)n1Cc1ccc(Cl)cc1
IC50 (Cannabinoid receptor 2): > 1000 nM
IC50 (Cannabinoid receptor 1 [12]): > 1000 nM

Structure (SMILES): Cc1c(C(=O)NN2CCCCC2)nn(-c2ccc(Cl)cc2Cl)c1-c1ccc(Cl)cc1
Activity (Mus musculus [16]): Active
Activity (Mus musculus [17]): Active
Activity (Mus musculus [18]): Active
Activity (Mus musculus [19]): Active

Structure (SMILES): Cc1c(C(=O)NC2CC3CCC2C3)cc(-c2ccccc2)n1Cc1ccc(Cl)cc1 (configuration not stated)
IC50 (Cannabinoid receptor 2): 420 nM
IC50 (Cannabinoid receptor 1 [12]): > 1000 nM

Structure (SMILES): Cc1c(C(=O)NC2C3CC4CC(C3)CC2C4)cc(-c2ccccc2)n1Cc1ccc(Cl)cc1 (configuration not stated)
IC50 (Cannabinoid receptor 2): 11 nM
IC50 (Cannabinoid receptor 1 [12]): 70 nM

Structure (SMILES): Cc1c(C(=O)c2ccccc2)cc(-c2ccccc2)n1Cc1ccc(Cl)cc1
IC50 (Cannabinoid receptor 2): 498 nM
IC50 (Cannabinoid receptor 1 [12]): > 1000 nM

Structure (SMILES): Cc1c(C(=O)NC2C3CC4CC(C3)CC2C4)c(Br)c(-c2ccccc2)n1Cc1ccc(Cl)cc1 (configuration not stated)
IC50 (Cannabinoid receptor 2): 123 nM
IC50 (Cannabinoid receptor 1 [12]): > 1000 nM
